# According to ChEMBL document CHEMBL5030505, “Assessment of NR4A Ligands That Directly Bind and Modulate the Orphan Nuclear Receptor Nurr1” (J Med Chem, 2020):
# Biological target: Nuclear receptor subfamily 4 group A member 2 (Homo sapiens) (UniProt P43354)
# Assay: Modulation of full length human Nurr1 expressed in SKNBE(2) cells co-transfected with RXRalpha and luciferase reporter plasmid harboring NurRE response element assessed as increase in luciferase activity incubated for 18 hrs by luciferase reporter-gene assay
# Assay type: cell-based
# Settings: SKNBE2, filed as modulator
# In short: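 SK-N-BE(2)-C cells were kept in 1:1 EMEM/F12 with 10% FBS at 37°C and 5% CO2. They were cotransfected with full-length Nurr1 (1 μg), full-length RXRα (1 μg) and 3xNBRE- or 3xNurRE-luc reporter (6 μg) for 18 h, replated at 10,000 cells/well for 4 h, and then treated with ligand or vehicle in quadruplicate for 18 h. The readout was luciferase luminescence as fold over vehicle, reported as mean ± s.e.m. (n=4) from 2 independent experiments, one-way ANOVA.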
# Chain of Nuclear receptor subfamily 4 group A member 2 (Homo sapiens) (P43354 whole entry): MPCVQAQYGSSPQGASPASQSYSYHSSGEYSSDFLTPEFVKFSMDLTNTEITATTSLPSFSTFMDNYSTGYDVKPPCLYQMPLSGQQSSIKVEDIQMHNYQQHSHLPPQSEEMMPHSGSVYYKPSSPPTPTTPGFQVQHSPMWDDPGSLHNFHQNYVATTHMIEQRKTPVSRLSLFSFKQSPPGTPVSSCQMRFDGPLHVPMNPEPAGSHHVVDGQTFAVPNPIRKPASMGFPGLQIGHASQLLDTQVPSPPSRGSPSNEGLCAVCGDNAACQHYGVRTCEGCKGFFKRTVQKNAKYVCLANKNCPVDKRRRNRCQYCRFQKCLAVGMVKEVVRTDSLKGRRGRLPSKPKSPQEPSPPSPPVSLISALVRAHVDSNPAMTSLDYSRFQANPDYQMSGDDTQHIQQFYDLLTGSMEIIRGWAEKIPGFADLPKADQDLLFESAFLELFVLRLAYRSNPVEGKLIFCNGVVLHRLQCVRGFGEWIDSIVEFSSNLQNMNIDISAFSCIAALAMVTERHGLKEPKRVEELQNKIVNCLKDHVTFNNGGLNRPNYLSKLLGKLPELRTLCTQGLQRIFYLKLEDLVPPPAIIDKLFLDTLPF
row,Activity,SMILES
1,Dose-Dependent Effect,CCN(CC)CCCC(C)Nc1ccnc2cc(Cl)ccc12 (stereo not given) [CHLOROQUINE]
2,Dose-Dependent Effect,CCCCCCCC(=O)c1c(O)cc(O)cc1CC(=O)OCC [CYTOSPORONE B]

# Biological target: Nuclear receptor subfamily 4 group A member 2 (Homo sapiens) (UniProt P43354)
# Assay: Modulation of full length human Nurr1 expressed in SKNBE(2) cells co-transfected with luciferase reporter plasmid harboring NurRE response element assessed as increase in luciferase activity incubated for 18 hrs by luciferase reporter-gene assay
# Assay type: cell-based
# Settings: SKNBE2, filed as modulator
# In short: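 Transfection of SK-N-BE(2)-C cells (1:1 EMEM/F12, 10% FBS, 37°C, 5% CO2) used full-length Nurr1 alone (2 μg, no RXRα) with 3xNBRE- or 3xNurRE-luciferase reporter (6 μg) for 18 h. Cells were replated at 10,000/well for 4 h, then exposed to ligand or vehicle in quadruplicate for 18 h. Luminescence was expressed as fold over vehicle, as mean ± s.e.m. (n=4) from 2 independent experiments, one-way ANOVA against vehicle.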
row,Activity,SMILES
1,Dose-Dependent Effect,CCN(CC)CCCC(C)Nc1ccnc2cc(Cl)ccc12 (stereo not given) [CHLOROQUINE]
2,Dose-Dependent Effect,CCCCCCCC(=O)c1c(O)cc(O)cc1CC(=O)OCC [CYTOSPORONE B]

# Biological target: Nuclear receptor subfamily 4 group A member 2 (Homo sapiens) (UniProt P43354)
# Assay: Modulation of full length human Nurr1 expressed in PC12 cells co-transfected with RXRalpha and luciferase reporter plasmid harboring NurRE response element assessed as increase in luciferase activity incubated for 18 hrs by luciferase reporter-gene assay
# Assay type: cell-based
# Settings: PC-12, filed as modulator
# In short: (§1)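 PC12 cells were grown at 37°C and 5% CO2 in […] medium with 15% horse serum and 2.5% FBS. They were transfected with full-length Nurr1 (1 μg) plus full-length RXRα (1 μg) and 3xNBRE- or 3xNurRE-luciferase reporter (6 μg) for 18 h, then replated at 10,000 cells/well for 4 h. Ligand or vehicle (water, ethanol or DMSO) was added in quadruplicate for 18 h. Luminescence was read as fold change over vehicle. Results are mean ± s.e.m., n=4, from 2 independent experiments, analysed by one-way ANOVA against vehicle.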
row,Activity,SMILES
1,Dose-Dependent Effect,CCN(CC)CCCC(C)Nc1ccnc2cc(Cl)ccc12 (stereo not given) [CHLOROQUINE]
2,Dose-Dependent Effect,CCCCCCCC(=O)c1c(O)cc(O)cc1CC(=O)OCC [CYTOSPORONE B]

# Biological target: Nuclear receptor subfamily 4 group A member 2 (Homo sapiens) (UniProt P43354)
# Assay: Modulation of full length human Nurr1 expressed in PC12 cells co-transfected with luciferase reporter plasmid harboring NurRE response element assessed as increase in luciferase activity incubated for 18 hrs by luciferase reporter-gene assay
# Assay type: cell-based
# Settings: PC-12, filed as modulator
# In short: (§2)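 Here PC12 cells (FK-12 medium, 15% horse serum, 2.5% FBS, 37°C, 5% CO2) received full-length Nurr1 (2 μg) without RXRα, plus 3xNBRE- or 3xNurRE-luciferase reporter (6 μg), for 18 h. Cells were replated at 10,000/well for 4 h, then treated with ligand or vehicle in quadruplicate for 18 h. Luciferase luminescence was normalized to vehicle-treated cells. Results are mean ± s.e.m. (n=4) from 2 independent experiments, with one-way ANOVA against vehicle.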
row,Activity,SMILES
1,Dose-Dependent Effect,CCN(CC)CCCC(C)Nc1ccnc2cc(Cl)ccc12 (stereo not given) [CHLOROQUINE]
2,Dose-Dependent Effect,CCCCCCCC(=O)c1c(O)cc(O)cc1CC(=O)OCC [CYTOSPORONE B]

# Biological target: Nuclear receptor subfamily 4 group A member 2 (Homo sapiens) (UniProt P43354)
# Assay: Modulation of full length human Nurr1 expressed in PC12 cells co-transfected with RXRalpha and luciferase reporter plasmid harboring NBRE response element assessed as increase in luciferase activity incubated for 18 hrs by luciferase reporter-gene assay
# Assay type: cell-based
# Settings: PC-12, filed as modulator
# In short: as §1
row,Activity,SMILES
1,Dose-Dependent Effect,CCN(CC)CCCC(C)Nc1ccnc2cc(Cl)ccc12 (stereo not given) [CHLOROQUINE]
2,Dose-Dependent Effect,CCCCCCCC(=O)c1c(O)cc(O)cc1CC(=O)OCC [CYTOSPORONE B]

# Biological target: Nuclear receptor subfamily 4 group A member 2 (Homo sapiens) (UniProt P43354)
# Assay: Modulation of full length human Nurr1 expressed in PC12 cells co-transfected with luciferase reporter plasmid harboring NBRE response element assessed as increase in luciferase activity incubated for 18 hrs by luciferase reporter-gene assay
# Assay type: cell-based
# Settings: PC-12, filed as modulator
# In short: as §2
row,Activity,SMILES
1,Dose-Dependent Effect,CCN(CC)CCCC(C)Nc1ccnc2cc(Cl)ccc12 (stereo not given) [CHLOROQUINE]
2,Dose-Dependent Effect,CCCCCCCC(=O)c1c(O)cc(O)cc1CC(=O)OCC [CYTOSPORONE B]

# Biological target: Nuclear receptor subfamily 4 group A member 2 (Homo sapiens) (UniProt P43354)
# Assay: Modulation of full length human Nurr1 expressed in HEK293T cells co-transfected with RXRalpha and luciferase reporter plasmid harboring NBRE response element assessed as increase in luciferase activity incubated for 18 hrs by luciferase reporter-gene assay
# Assay type: cell-based
# Settings: filed as modulator
# In short: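 Full-length Nurr1 plasmid, alone (2 μg) or 1 μg plus full-length RXRα (1 μg), cotransfected with 3xNBRE- or 3xNurRE-luciferase reporter (6 μg) using Lipofectamine 2000, 18 h. Cells replated at 10,000/well for 4 h. Four ligand concentrations, or vehicle (water, ethanol or DMSO), added in quadruplicate for 18 h. Luciferase read. Fold change vs vehicle, mean ± s.e.m., one-way ANOVA vs vehicle.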
row,Activity,SMILES
1,Dose-Dependent Effect,CCN(CC)CCCC(C)Nc1ccnc2cc(Cl)ccc12 (stereo not given) [CHLOROQUINE]
2,Dose-Dependent Effect,CCCCCCCC(=O)c1c(O)cc(O)cc1CC(=O)OCC [CYTOSPORONE B]

# Biological target: Nuclear receptor subfamily 4immunitygroup A member 1 (Homo sapiens) (UniProt P22736)
# Sequence (P22736 whole entry): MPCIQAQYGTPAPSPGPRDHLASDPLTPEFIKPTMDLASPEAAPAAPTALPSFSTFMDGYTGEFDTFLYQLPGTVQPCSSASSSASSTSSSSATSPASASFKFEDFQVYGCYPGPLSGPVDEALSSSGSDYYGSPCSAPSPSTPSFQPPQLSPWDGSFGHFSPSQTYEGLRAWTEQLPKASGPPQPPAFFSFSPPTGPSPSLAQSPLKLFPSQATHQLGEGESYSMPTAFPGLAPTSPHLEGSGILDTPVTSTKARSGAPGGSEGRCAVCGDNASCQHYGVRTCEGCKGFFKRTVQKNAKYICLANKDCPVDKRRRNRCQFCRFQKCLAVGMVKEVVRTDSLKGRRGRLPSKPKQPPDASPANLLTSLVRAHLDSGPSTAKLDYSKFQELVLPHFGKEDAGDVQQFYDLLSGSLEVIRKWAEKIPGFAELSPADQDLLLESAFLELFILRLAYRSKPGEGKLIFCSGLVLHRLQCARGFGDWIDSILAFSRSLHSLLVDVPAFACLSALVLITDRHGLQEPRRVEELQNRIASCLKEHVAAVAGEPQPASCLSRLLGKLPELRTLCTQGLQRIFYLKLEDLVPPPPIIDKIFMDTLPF
# Assay: Modulation of full length human Nur77 expressed in SK-N-BE(2) cells co-transfected with luciferase reporter plasmid harboring NBRE response element assessed as increase in luciferase activity incubated for 18 by luciferase reporter gene assay
# Assay type: cell-based
# Settings: SKNBE2, filed as modulator, time 18.0 hrs
# In short: (§3)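 Cells seeded at 1.5 million per 10-cm dish. Next day they were transfected (Lipofectamine 2000) with full-length Nur77 or NOR-1 expression plasmid, either alone (2 μg) or 1 μg plus full-length RXRα (1 μg), and 3xNBRE- or 3xNurRE-luciferase reporter (6 μg), 18 h. Cells replated at 10,000/well, 4 h, then ligand dose response added in quadruplicate for 18 h. Luciferase luminescence read.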
row,Activity,SMILES
1,Dose-Dependent Effect,CCN(CC)CCCC(C)Nc1ccnc2cc(Cl)ccc12 (stereo not given) [CHLOROQUINE]
2,Dose-Dependent Effect,CCCCCCCC(=O)c1c(O)cc(O)cc1CC(=O)OCC [CYTOSPORONE B]

# Biological target: Nuclear receptor subfamily 4 group A member 3 (Homo sapiens) (UniProt Q92570)
# Sequence (Q92570 whole entry): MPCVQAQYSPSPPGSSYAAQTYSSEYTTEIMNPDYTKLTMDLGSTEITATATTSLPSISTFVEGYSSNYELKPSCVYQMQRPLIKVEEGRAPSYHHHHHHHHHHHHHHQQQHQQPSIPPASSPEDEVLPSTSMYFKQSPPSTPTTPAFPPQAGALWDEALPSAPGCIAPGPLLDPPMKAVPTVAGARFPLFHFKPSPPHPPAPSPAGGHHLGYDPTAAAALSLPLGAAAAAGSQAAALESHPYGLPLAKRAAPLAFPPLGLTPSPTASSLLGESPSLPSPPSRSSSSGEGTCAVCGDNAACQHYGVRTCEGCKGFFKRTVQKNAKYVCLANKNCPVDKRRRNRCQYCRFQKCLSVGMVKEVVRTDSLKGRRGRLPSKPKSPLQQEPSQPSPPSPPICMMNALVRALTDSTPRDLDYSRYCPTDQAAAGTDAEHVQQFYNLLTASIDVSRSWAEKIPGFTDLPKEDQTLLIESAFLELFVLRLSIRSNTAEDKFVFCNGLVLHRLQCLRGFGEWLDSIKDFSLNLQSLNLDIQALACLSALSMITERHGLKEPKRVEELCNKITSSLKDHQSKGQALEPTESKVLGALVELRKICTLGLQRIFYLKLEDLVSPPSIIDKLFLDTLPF
# Assay: Modulation of full length human NOR1 expressed in SK-N-BE(2) cells co-transfected with luciferase reporter plasmid harboring NurRE response element assessed as increase in luciferase activity incubated for 18 by luciferase reporter gene assay
# Assay type: cell-based
# Settings: SKNBE2, filed as modulator, time 18.0 hrs
# In short: as §3
row,Activity,SMILES
1,Dose-Dependent Effect,CCN(CC)CCCC(C)Nc1ccnc2cc(Cl)ccc12 (stereo not given) [CHLOROQUINE]
2,Dose-Dependent Effect,CCCCCCCC(=O)c1c(O)cc(O)cc1CC(=O)OCC [CYTOSPORONE B]

# Biological target: Nuclear receptor subfamily 4immunitygroup A member 1 (Homo sapiens) (UniProt P22736)
# Assay: Modulation of full length human Nur77 expressed in HEK293 cells co-transfected with RXRalpha and luciferase reporter plasmid harboring NBRE response element assessed as increase in luciferase activity incubated for 18 hrs by luciferase reporter gene assay
# Assay type: cell-based
# Settings: filed as modulator
# In short: as §3
row,Activity,SMILES
1,Dose-Dependent Effect,CCN(CC)CCCC(C)Nc1ccnc2cc(Cl)ccc12 (stereo not given) [CHLOROQUINE]
2,Dose-Dependent Effect,CCCCCCCC(=O)c1c(O)cc(O)cc1CC(=O)OCC [CYTOSPORONE B]

# Biological target: Nuclear receptor subfamily 4 group A member 3 (Homo sapiens) (UniProt Q92570)
# Assay: Modulation of full length human NOR1 expressed in HEK293 cells co-transfected with luciferase reporter plasmid harboring NurRE response element assessed as increase in luciferase activity incubated for 18 hrs by luciferase reporter gene assay
# Assay type: cell-based
# Settings: filed as modulator
# In short: (§4)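 Full-length NOR-1 plasmid was transfected via Lipofectamine 2000, either alone (2 μg) or at 1 μg with full-length RXRα (1 μg). It was paired with a 3xNBRE or 3xNurRE luciferase reporter (6 μg), 8 μg total DNA, for 18 h. Cells were replated at 10,000/well for 4 h, then given a full ligand dose response or vehicle in quadruplicate for 18 h. Luciferase was read; no EC50/IC50 was fitted.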
row,Activity,SMILES
1,Dose-Dependent Effect,CCN(CC)CCCC(C)Nc1ccnc2cc(Cl)ccc12 (stereo not given) [CHLOROQUINE]
2,Dose-Dependent Effect,CCCCCCCC(=O)c1c(O)cc(O)cc1CC(=O)OCC [CYTOSPORONE B]

# Biological target: Nuclear receptor subfamily 4 group A member 3 (Homo sapiens) (UniProt Q92570)
# Assay: Modulation of full length human NOR1 expressed in HEK293T cells co-transfected with RXRalpha luciferase reporter plasmid harboring NBRE response element assessed as increase in luciferase activity incubated for 18 hrs by luciferase reporter gene assay
# Assay type: cell-based
# Settings: filed as modulator
# In short: as §4
row,Activity,SMILES
1,Dose-Dependent Effect,CCN(CC)CCCC(C)Nc1ccnc2cc(Cl)ccc12 (stereo not given) [CHLOROQUINE]
2,Dose-Dependent Effect,CCCCCCCC(=O)c1c(O)cc(O)cc1CC(=O)OCC [CYTOSPORONE B]

# Biological target: Nuclear receptor subfamily 4 group A member 3 (Homo sapiens) (UniProt Q92570)
# Assay: Modulation of full length human NOR1 expressed in SK-N-BE(2) cells co-transfected with luciferase reporter plasmid harboring NBRE response element assessed as increase in luciferase activity incubated for 18 by luciferase reporter gene assay
# Assay type: cell-based
# Settings: SKNBE2, filed as modulator, time 18.0 hrs
# In short: as §3
row,Activity,SMILES
1,Dose-Dependent Effect,CCN(CC)CCCC(C)Nc1ccnc2cc(Cl)ccc12 (stereo not given) [CHLOROQUINE]
2,Dose-Dependent Effect,CCCCCCCC(=O)c1c(O)cc(O)cc1CC(=O)OCC [CYTOSPORONE B]

# Biological target: Nuclear receptor subfamily 4immunitygroup A member 1 (Homo sapiens) (UniProt P22736)
# Assay: Modulation of full length human Nur77 expressed in PC12 cells co-transfected with luciferase reporter plasmid harboring NBRE response element assessed as increase in luciferase activity incubated for 18 by luciferase reporter gene assay
# Assay type: cell-based
# Settings: PC-12, filed as modulator, time 18.0 hrs
# In short: as §3
row,Activity,SMILES
1,Dose-Dependent Effect,CCN(CC)CCCC(C)Nc1ccnc2cc(Cl)ccc12 (stereo not given) [CHLOROQUINE]
2,Dose-Dependent Effect,CCCCCCCC(=O)c1c(O)cc(O)cc1CC(=O)OCC [CYTOSPORONE B]

# Biological target: Nuclear receptor subfamily 4 group A member 3 (Homo sapiens) (UniProt Q92570)
# Assay: Modulation of full length human NOR1 expressed in PC12 cells co-transfected with luciferase reporter plasmid harboring NurRE response element assessed as increase in luciferase activity incubated for 18 by luciferase reporter gene assay
# Assay type: cell-based
# Settings: PC-12, filed as modulator, time 18.0 hrs
# In short: as §4
row,Activity,SMILES
1,Dose-Dependent Effect,CCN(CC)CCCC(C)Nc1ccnc2cc(Cl)ccc12 (stereo not given) [CHLOROQUINE]
2,Dose-Dependent Effect,CCCCCCCC(=O)c1c(O)cc(O)cc1CC(=O)OCC [CYTOSPORONE B]
